# How the values were obtained:
# [1] = target: T1, OR10G8 (Homo sapiens) (UniProt Q8NGN5); conditions: stereoisomer not certain
# T1 sequence (whole entry): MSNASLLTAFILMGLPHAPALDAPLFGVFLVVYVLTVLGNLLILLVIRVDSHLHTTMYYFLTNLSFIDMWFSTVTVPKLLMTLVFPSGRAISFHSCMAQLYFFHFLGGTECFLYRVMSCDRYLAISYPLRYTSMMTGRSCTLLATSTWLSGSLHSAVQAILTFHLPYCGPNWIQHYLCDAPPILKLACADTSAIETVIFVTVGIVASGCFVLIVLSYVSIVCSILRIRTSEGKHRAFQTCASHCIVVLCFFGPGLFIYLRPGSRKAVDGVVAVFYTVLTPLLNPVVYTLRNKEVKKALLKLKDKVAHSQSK
# Summary of the method: (§1)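 Transient luciferase assays in mammalian cell lines were common, though methods varied by source. The values come from published papers and their supplementary material, with extra details from the original authors when needed. Responsive refers to a measured signal the original authors judged statistically different from baseline, and non-responsive (inactive) to the remainder.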
# [2] = target: T2, OR10A7 (Homo sapiens) (UniProt Q8NGE5); conditions: stereoisomer not certain
# T2 sequence (whole entry): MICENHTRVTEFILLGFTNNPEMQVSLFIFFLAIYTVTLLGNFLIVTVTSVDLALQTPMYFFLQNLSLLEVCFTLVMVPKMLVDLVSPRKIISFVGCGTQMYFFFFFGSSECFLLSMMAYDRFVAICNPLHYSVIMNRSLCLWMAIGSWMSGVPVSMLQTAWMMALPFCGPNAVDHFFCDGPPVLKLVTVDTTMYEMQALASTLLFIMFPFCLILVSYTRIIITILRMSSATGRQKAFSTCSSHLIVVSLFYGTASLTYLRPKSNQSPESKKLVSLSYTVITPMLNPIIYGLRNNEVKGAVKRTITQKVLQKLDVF
# Summary of the method: as §1
# 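Note: active if original authors judged signal statistically different from baseline.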
Structure (SMILES),odorant receptor agonist call [1],odorant receptor agonist call [2]
CCCCCCCCC(=O)O,inactive,–
CC(C)CS,–,inactive

# From the M2OR odorant receptor database
